The values below come from the M2OR odorant receptor database.

Structures are written as SMILES.

Holding throughout (conditions): stereoisomer not certain
In one experiment the target is T1, OR52I1 (Homo sapiens) (UniProt Q8NGK6).
T1 sequence (whole entry): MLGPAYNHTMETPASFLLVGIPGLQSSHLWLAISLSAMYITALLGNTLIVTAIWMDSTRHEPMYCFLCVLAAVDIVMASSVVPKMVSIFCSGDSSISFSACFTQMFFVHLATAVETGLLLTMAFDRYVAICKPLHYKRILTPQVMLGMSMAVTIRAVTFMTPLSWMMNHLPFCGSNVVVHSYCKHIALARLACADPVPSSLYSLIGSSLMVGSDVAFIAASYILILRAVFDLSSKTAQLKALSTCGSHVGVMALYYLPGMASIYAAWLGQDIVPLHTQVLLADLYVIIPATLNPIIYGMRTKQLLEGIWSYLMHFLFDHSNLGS
Summed up: (§1)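 Each receptor–molecule pair is labelled responsive or non-responsive (inactive) according to whether the original authors judged the measured signal statistically different from baseline. The data were taken from the main text and supplementary material of published papers and checked for typos and inconsistencies. Assay methods differed by source, with transient luciferase assays in mammalian cell lines being common.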

A further experiment concerns the target T2, OR52I2 (Homo sapiens) (UniProt Q8NH67).
T2 sequence (whole entry): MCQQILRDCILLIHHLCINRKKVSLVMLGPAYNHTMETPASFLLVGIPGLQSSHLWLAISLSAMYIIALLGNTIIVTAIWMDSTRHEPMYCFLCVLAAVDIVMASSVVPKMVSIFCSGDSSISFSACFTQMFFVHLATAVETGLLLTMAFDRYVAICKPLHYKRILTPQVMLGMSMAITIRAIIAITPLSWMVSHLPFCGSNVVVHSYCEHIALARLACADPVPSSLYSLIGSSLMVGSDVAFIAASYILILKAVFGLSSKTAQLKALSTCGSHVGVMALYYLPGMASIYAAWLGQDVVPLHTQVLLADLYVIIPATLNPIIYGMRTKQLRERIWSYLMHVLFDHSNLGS
The essentials:
as §1

The next experiment has as its target OR52J3 (Homo sapiens) (UniProt Q8NH60). Summed up: as §1
A further experiment addresses T3, OR52K1 (Homo sapiens) (UniProt Q8NGK4).
T3 sequence (whole entry): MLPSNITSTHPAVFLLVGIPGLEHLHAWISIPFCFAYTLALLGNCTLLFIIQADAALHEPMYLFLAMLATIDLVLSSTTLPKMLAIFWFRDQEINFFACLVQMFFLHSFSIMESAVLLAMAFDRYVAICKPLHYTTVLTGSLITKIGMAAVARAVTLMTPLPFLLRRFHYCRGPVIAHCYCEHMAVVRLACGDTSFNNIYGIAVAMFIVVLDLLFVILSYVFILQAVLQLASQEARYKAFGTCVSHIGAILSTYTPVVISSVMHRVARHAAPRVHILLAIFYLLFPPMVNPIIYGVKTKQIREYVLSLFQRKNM
Summed up: as §1

The next experiment deals with T4, OR52K2 (Homo sapiens) (UniProt Q8NGK3).
T4 sequence (whole entry): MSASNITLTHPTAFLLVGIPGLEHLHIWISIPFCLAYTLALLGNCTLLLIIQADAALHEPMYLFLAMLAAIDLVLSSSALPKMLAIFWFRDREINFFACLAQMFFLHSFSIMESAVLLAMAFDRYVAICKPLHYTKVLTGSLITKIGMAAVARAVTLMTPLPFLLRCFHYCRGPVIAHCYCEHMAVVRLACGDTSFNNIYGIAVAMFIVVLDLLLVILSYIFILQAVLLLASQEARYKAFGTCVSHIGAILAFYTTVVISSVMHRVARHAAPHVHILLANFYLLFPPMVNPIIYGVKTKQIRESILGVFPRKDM
Summed up: as §1

The target of a further experiment is T5, OR52L1 (Homo sapiens) (UniProt Q8NGH7).
T5 sequence (whole entry): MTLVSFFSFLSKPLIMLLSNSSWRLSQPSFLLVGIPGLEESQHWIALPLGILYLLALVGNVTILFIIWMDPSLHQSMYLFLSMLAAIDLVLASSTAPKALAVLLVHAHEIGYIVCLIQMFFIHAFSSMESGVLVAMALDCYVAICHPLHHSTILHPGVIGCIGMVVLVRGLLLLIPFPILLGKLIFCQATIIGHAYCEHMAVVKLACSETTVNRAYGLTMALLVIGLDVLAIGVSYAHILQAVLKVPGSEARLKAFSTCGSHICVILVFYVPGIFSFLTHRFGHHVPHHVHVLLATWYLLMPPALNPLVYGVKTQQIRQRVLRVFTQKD
Summed up:
as §1

Another experiment concerns the target T6, OR52M1 (Homo sapiens) (UniProt Q8NGK5).
T6 sequence (whole entry): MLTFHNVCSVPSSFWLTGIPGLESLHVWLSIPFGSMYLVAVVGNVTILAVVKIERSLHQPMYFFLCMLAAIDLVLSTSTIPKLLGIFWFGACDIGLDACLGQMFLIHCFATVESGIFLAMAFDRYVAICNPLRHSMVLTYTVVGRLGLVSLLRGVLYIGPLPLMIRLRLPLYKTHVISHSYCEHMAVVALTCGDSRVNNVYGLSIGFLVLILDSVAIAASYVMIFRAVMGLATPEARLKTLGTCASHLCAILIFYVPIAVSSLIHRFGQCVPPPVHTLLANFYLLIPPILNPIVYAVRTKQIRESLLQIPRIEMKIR
Summed up:
as §1

For the next experiment, the target named is T7, OR52N1 (Homo sapiens) (UniProt Q8NH53).
T7 sequence (whole entry): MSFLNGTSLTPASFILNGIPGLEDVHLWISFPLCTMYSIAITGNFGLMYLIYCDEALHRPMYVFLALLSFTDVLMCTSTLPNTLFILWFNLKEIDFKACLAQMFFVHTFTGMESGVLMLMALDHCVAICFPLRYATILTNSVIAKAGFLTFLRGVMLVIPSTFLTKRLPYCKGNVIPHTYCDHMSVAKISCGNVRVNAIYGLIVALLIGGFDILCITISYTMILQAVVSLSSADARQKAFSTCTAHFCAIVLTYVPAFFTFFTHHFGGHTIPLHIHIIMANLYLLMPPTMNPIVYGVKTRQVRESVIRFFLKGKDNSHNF
The essentials: as §1

The next experiment has as its target T8, OR52N2 (Homo sapiens) (UniProt Q8NGI0).
T8 sequence (whole entry): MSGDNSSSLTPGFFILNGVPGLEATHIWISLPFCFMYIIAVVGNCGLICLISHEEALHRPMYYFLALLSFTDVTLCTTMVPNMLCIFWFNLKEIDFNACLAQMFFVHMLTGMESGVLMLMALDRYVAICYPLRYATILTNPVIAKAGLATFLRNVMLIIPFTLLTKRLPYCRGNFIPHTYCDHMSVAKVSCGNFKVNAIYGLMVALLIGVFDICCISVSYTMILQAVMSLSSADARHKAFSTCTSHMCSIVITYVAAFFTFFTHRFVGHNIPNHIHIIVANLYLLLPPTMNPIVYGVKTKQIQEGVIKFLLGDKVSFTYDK
Summed up: as §1

The next experiment addresses T9, OR52N4 (Homo sapiens) (UniProt Q8NGI2).
T9 sequence (whole entry): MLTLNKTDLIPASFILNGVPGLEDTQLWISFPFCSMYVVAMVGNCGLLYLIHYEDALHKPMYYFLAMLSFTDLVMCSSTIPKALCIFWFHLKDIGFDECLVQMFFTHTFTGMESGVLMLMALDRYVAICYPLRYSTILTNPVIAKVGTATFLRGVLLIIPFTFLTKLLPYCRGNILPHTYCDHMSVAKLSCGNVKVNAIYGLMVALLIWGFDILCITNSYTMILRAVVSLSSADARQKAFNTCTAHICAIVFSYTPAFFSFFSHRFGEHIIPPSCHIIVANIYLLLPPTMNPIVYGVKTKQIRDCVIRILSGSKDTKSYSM
The essentials: as §1

Another experiment deals with T10, OR52N5 (Homo sapiens) (UniProt Q8NH56).
T10 sequence (whole entry): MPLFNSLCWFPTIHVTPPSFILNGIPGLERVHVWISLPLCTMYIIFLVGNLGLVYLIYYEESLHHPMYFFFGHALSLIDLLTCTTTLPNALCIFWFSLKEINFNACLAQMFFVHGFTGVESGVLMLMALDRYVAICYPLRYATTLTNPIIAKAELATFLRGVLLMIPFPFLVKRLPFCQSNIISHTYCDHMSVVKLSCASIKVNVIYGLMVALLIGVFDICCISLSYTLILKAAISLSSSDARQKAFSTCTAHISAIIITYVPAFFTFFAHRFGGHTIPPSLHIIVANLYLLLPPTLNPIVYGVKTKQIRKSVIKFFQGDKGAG
Summed up:
as §1

The next experiment concerns the target T11, OR52R1 (Homo sapiens) (UniProt Q8NGF1).
T11 sequence (whole entry): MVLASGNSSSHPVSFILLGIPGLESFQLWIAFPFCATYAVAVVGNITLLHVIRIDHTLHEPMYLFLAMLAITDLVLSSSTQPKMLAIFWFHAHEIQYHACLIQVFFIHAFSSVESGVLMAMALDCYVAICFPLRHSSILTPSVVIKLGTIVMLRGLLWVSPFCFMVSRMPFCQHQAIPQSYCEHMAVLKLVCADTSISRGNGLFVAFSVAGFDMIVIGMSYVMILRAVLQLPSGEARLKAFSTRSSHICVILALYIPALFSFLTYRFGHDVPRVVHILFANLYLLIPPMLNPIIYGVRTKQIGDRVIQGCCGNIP
The essentials: as §1

The target of a further experiment is T12, OR52W1 (Homo sapiens) (UniProt Q6IF63).
T12 sequence (whole entry): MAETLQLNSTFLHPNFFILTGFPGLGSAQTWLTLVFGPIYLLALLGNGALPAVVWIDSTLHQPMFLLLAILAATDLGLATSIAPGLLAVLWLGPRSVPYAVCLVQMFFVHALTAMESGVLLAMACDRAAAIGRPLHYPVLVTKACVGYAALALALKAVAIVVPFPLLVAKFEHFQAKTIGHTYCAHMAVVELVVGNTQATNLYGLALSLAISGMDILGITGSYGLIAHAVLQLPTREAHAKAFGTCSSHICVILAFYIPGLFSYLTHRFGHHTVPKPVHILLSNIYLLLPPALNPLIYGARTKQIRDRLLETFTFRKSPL
The essentials:
as §1

The target in another experiment is T13, OR56A1 (Homo sapiens) (UniProt Q8NGH5).
T13 sequence (whole entry): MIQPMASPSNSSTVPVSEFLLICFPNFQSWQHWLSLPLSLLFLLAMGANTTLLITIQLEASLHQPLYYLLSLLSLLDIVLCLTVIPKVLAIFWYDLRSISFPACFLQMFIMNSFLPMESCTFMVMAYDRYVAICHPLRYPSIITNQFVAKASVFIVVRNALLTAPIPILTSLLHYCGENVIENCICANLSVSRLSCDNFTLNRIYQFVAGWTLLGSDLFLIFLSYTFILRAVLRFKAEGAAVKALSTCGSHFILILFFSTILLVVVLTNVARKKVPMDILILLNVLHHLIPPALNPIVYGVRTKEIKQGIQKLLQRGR
Summed up: as §1

For a further experiment, the target named is T14, OR56A3 (Homo sapiens) (UniProt Q8NH54).
T14 sequence (whole entry): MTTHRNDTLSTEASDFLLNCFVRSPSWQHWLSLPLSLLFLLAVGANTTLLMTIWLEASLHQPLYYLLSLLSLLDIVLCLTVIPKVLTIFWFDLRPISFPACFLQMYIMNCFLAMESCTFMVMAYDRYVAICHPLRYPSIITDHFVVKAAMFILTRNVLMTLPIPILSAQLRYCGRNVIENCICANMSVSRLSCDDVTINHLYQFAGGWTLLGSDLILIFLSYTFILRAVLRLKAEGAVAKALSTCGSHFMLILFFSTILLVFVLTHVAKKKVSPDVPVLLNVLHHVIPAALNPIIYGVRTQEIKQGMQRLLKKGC
Summed up:
as §1

In another experiment the target is T15, OR56A4 (Homo sapiens) (UniProt Q8NGH8).
T15 sequence (whole entry): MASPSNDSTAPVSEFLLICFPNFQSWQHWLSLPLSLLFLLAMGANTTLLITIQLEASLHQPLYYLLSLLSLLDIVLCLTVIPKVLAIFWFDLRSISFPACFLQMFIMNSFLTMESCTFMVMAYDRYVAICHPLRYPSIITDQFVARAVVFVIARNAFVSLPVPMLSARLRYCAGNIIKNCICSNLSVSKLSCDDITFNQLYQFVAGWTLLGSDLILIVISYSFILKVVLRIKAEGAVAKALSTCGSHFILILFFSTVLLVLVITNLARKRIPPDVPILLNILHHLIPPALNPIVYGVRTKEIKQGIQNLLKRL
The essentials:
as §1

Another experiment addresses T16, OR56B1 (Homo sapiens) (UniProt Q8NGI3).
T16 sequence (whole entry): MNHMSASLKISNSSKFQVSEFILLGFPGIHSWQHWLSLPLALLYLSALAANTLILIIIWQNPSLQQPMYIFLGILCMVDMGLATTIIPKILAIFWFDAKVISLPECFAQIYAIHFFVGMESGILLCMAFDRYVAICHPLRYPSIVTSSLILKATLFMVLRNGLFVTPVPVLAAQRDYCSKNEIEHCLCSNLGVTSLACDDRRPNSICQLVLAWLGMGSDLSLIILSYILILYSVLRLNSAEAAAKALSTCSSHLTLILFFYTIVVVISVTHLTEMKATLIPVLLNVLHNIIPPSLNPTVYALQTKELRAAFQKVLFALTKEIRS
The essentials: as §1

OR52J3 (Homo sapiens), sequence (Q8NH60 whole entry): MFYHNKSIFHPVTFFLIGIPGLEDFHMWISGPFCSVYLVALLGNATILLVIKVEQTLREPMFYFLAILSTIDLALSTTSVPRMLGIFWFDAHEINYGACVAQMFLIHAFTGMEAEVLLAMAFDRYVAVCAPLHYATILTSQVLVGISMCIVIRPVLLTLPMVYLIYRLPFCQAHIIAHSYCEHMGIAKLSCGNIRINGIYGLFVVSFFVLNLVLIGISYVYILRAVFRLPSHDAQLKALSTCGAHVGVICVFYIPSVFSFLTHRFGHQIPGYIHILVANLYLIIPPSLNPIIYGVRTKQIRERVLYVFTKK

On to `CCCCCC1CCCC(=O)O1` (configuration not stated), for which the “odorant receptor agonist call” value in the experiment with OR52I1 (Homo sapiens), with OR52I2 (Homo sapiens), in the experiment with OR52J3 (Homo sapiens), with OR52K2 (Homo sapiens), in the experiment with OR52N1 (Homo sapiens) and with OR52N2 (Homo sapiens) was “inactive” throughout. For the same compound, the “odorant receptor agonist call” value with OR52N4 (Homo sapiens), with OR52W1 (Homo sapiens), in the experiment with OR56A1 (Homo sapiens), with OR56A3 (Homo sapiens), in the experiment with OR56A4 (Homo sapiens) and with OR56B1 (Homo sapiens) was “inactive” each time. In addition, the “odorant receptor agonist call” value with OR52K1 (Homo sapiens), with OR52L1 (Homo sapiens), with OR52M1 (Homo sapiens), with OR52N5 (Homo sapiens) and with OR52R1 (Homo sapiens) was “active” each time.
